This is a sample that favours compounds with a hit; in the whole collection about 1.8% have one here.
thrombin 1536 – thrombin (human) inhibition. 0.26% of 220,000 active. inhibition, % at 5 µM. alpha-thrombin, Boc-VPR-AMC fluorogenic substrate cleavage. P00734;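 active = inhibition at or above 40%; inactive = inhibition below 40%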;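 also: 0% = enzyme with no compound and 100% = wells without enzyme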
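Assay system: human alpha-thrombin enzyme. Reagent: Boc-VPR-AMC substrate, 15 µM final. Compound dosing: one concentration per compound, 5 µM, with 0.2% DMSO. Incubation: room-temperature reaction. Technique: AMC fluorescence, 355/460 nm. Measure: % inhibition relative to enzyme controls and enzyme-free blanks.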
Platelet DG rel – modulates dense granule release in human platelets; 0.22% of 300,000 active; AID 1663; inhibition, %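 (compounds screened at 7.5 µM in platelet-rich plasma)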; human platelet-rich plasma, SFLLRN dense granule ATP release, luminescence;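 active = mean replicate score, as percent of positive control, at or above 50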
FXIIa inh – factor XIIa (human) inhibition; purified FXIIa, Boc-QGR-AMC fluorogenic substrate, 2 h; inhibition, % at 5 µM; P00748; 0.3% of 220,000 active; in the data active = inhibition above about 40%;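 also: 0% = enzyme with no compound and 100% = blank without enzyme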
Target sequence (P00748 20-372 limits assumed): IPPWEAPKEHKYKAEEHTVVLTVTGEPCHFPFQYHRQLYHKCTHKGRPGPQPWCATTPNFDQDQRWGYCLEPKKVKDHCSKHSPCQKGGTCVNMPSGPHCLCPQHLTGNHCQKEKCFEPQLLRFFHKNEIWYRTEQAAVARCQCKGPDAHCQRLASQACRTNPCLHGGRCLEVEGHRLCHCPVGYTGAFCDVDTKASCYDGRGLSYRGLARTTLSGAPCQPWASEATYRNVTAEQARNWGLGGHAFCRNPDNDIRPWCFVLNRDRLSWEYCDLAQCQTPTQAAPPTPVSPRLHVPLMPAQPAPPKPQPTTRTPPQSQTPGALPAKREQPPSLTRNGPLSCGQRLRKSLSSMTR
Target sequence (P00748 373-615 limits assumed): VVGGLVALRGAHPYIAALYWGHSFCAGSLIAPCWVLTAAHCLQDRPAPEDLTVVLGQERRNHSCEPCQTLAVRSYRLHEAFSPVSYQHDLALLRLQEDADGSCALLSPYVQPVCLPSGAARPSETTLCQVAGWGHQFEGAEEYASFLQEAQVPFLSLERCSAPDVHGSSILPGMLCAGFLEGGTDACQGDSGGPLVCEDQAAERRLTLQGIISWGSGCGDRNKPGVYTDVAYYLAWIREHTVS
hK5 inh – kallikrein 5 (human) inhibition; recombinant hK5, fluorogenic AMC substrate cleavage; inhibition, % at 5 µM; 0.59% of 210,000 active;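 active = inhibition of 40% or more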;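 also: 0% = enzyme controls without compound and 100% = no-enzyme blanks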
FXIa inh – blocks human coagulation factor XIa protease activity. AID 798. inhibition, % at 5 µM. purified FXIa, Boc-Glu-Ala-Arg-AMC fluorogenic substrate. 0.14% of 220,000 active. P03951;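 active = inhibition of at least 40%; inactive = inhibition below 40%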;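 also: fluorescence of freed AMC excited at 355 nm; 0% = enzyme without compound and 100% = no enzyme blank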
Wee1 stabilizer – human Wee1 degradation inhibition, primary screen; P30291; HeLa Luc-Wee1K328M stability, luciferase luminescence; 100% = proteasome inhibitor MG132 effect; reporter increase, % at 5 µM; 1.2% of 220,000 active; AID 1321;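 active = activation above the mean of all tested compounds plus 3 SD, set per screening run, cut at about 8.8% in these data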;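 also: cells exposed to compound for 20 h before luminescence read; 0% = DMSO alone and 100% = MG132 at 30 µM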
Active calls of the source: *; x = no result given.

SMILES | thrombin 1536 | Platelet DG rel | FXIIa inh | hK5 inh | FXIa inh | Wee1 stabilizer
CC(=O)Nc1ccc(S(=O)(=O)NCCNc2ccccc2[N+](=O)[O-])cc1 | 0 | 1 | 99* | 1 | 5 | -3
O=C(NCCNc1ccc([N+](=O)[O-])cc1)c1cccc(Br)c1 | -3 | -6 | 8 | -5 | 11 | 9.4*
CN(C)c1ccc(NC(=O)Nc2ccc3c(c2)nnn3C)cc1 | x | -17 | x | x | x | x
COc1ccc(NC(=O)/C(Cl)=C(/Cl)S(=O)(=O)Cc2ccccc2)cn1 | 11 | 1 | 9 | 13 | 16 | 4
COc1ccc(NC2c3ccccc3C(=O)N2Cc2ccc3c(c2)OCO3)cc1 (stereo not drawn) | 3 | 4 | 14 | 5 | 3 | -2
CCOC(=O)c1c(C)n(C)c2ccc(OC)c(NC(=O)CCN3CCC(Cc4ccccc4)CC3)c12 | 9 | 8 | 27 | 23 | 52* | 5
Cc1nonc1NC(=O)CSc1nc2cc(Cl)ccc2c2c1CCCC2 | -5 | 6 | -3 | 0 | -8 | 1
COc1cc2c(cc1OC)C(C)N(S(=O)(=O)c1cn(C)cn1)CC2 (stereo not drawn) | -5 | 2 | 1 | 5 | -19 | 9.4*
CSCCC(NC(=O)c1ccc(Br)cc1)C(=O)O (stereo not drawn) | -7 | -12 | 5 | -4 | -2 | -1
COc1cccc(NC(=O)CN(C)CC(=O)NC(C)c2ccccc2)c1 (stereo not drawn) | -9 | -2 | 4 | 12 | -1 | 8.9*
COCCn1cc(C(=O)c2ccccc2OCC(=O)Nc2cc(C)on2)cc(C#N)c1=O | 24 | -9 | 4 | 42* | 6 | 0
C#CCN1c2ccccc2Sc2cccnc21 | x | 3 | x | x | x | x
Cc1sc(NC(=O)c2ccc(Cl)s2)c(C(N)=O)c1C | -5 | 7 | 8 | 4 | 0 | 9.6*
c1ccc2sc(NCC3CCCO3)nc2c1 (stereo not drawn) | -4 | -11 | 0 | 11 | -2 | 9.4*
Cc1ccc(O)c(-n2nc3ccccc3n2)c1 | -1 | 6 | 12 | 1 | -1 | -1
O=C(Nc1ccc(Cl)cc1)Nc1ccccc1C(=O)NCc1ccco1 | 5 | 13 | 31 | 51* | 104* | -1
CCc1nnc(NC(=O)CSc2ncc(-c3ccccc3)[nH]2)s1 | 12 | -5 | -1 | 63* | 10 | 5
CCOC(=O)/C(C#N)=C/N=c1ccc(C)cn1C | 12 | 2 | 104* | 43* | 33 | -2
O=C(CSc1ncccn1)N/N=C/c1cccc(OC2CSC2)c1 | 8 | 2 | 17 | 16 | 68* | -1
CN(CC1CCOCC1)C(=O)CC1C(=O)NCCN1Cc1ccc(-c2ccccc2)cc1 (stereo not drawn) | -4 | -2 | 6 | -5 | -4 | 9.1*
O=C(CSc1ncn[nH]1)N1CCN(S(=O)(=O)c2ccccc2)CC1 | -12 | 6 | -8 | -26 | -6 | 11*
CCCC(NC(=O)Cc1c(C)c2c(cc(C)c3c(C)coc32)oc1=O)C(=O)O (stereo not drawn) | x | 2 | x | x | x | x
CCOC(=O)N/N=C/C=C/c1ccccc1[N+](=O)[O-] | 0 | 1 | x | 1 | -2 | 9.2*
COc1ccc(C2c3c(-c4cc(Cl)c(C)cc4O)n[nH]c3C(=O)N2Cc2cccnc2)cc1OC (stereo not drawn) | 57* | 72* | 25 | 19 | 9 | -1
COc1ccc(-n2c(C)c(C(C)=O)c(C(C)=O)c2C)cc1 | 7 | 3 | 9 | -5 | -1 | 0
SMILES | thrombin 1536 | Platelet DG rel | FXIIa inh | hK5 inh | FXIa inh | Wee1 stabilizer
CCOc1ccc(S(=O)(=O)n2nc(C)cc2C)cc1 | x | -6 | x | x | x | x
OC(CN1C2=NCCN2c2ccccc21)c1ccc(Br)cc1 (stereo not drawn) | 12 | 7 | 1 | 53* | 7 | -2
CCN1CCN(c2ncnc3sc(C)c(-c4ccccc4)c23)CC1 | x | -1 | x | x | x | x
COCCCNC(=S)Nc1cccc2ncccc12 | 1 | 3 | 8 | -13 | -1 | 9.2*
CN(C)CCNC(=O)CNC(=S)N(Cc1ccccc1)Cc1cccnc1 | -2 | 3 | 6 | -23 | 5 | -2
N#C/C(C(=O)NCc1ccco1)=C1/SC(Cc2ccc(Cl)cc2)C(=O)N1c1ccccc1 (stereo not drawn) | 8 | x | 19 | -11 | 13 | 0
CC1CCC2C(=O)N(c3cccc(C(=O)Nc4ccccc4Cl)c3)C(=O)C2C1 (stereo not drawn) | x | -8 | x | x | x | x
O=[N+]([O-])c1ccccc1NCCNS(=O)(=O)c1ccc(Cl)cc1 | 4 | 0 | 13 | -1 | 9 | 6
Cc1cc(C(=O)N(C)Cc2c(F)cccc2Cl)c2ccccc2n1 | x | -1 | x | x | x | x

Source: PubChem
